Test results taken from PubChem BioAssay AID1885 (Broad Institute, 2009).
The campaign covered roughly 300,000 compounds. About 4,400 (1.5%) were called active. The sample holds actives, similar compounds and a random draw of the others, so the mix is not that of the screen. Unmarked numbers belong to inactive results.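 How the source made its calls: active means mean inhibition across valid replicates above about 55% (limit read from the data); inconclusive means mean below that limit but half or more replicates reach it; inactive means mean below it, under half of replicates reach it.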

Experiment: inhibitors of intracellular T. cruzi growth, primary screen, luminescence, NIH3T3 host cells (AID 1885);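 further: signal also drops with host cell toxicity which is not excluded here; 0% = plate median of DMSO wells and 100% = zero luminescence signal; higher percent means less beta-gal luminescence so fewer parasites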
Conditions: T. cruzi beta-gal in NIH3T3, luminescence, 90 h; active compounds read high; concentration not given here
Summary of the method: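 Read-out: Parasite load inhibition, % | Test system: Mouse NIH/3T3 fibroblasts infected with β-gal-expressing T. cruzi Tulahuen C4 | Amount: 5,000 cells/well | Medium: DMEM, 2% fetal bovine serum | Signal: GalScreen β-gal luminescence, detergent lysis, 60 min | Timing: 3 h attach, ≥90 h co-culture | Also added: Tulahuen C4 trypomastigotes, 5000/well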

SMILES	inhibition
Cc1ccc(N=C2SCCCN2C(=O)c2cccc(N3C(=O)CCC3=O)c2)cc1Cl	35.8%
Cc1cc(C)c(NC(=O)C[N+](C)(C)CC(O)COc2cccc3ccccc23)c(C)c1 (centres undefined)	39.6%
CCCn1c(C)cc(-c2csc(NC(=O)CCc3nc4ccccc4c(=O)[nH]3)n2)c1C	5.04%
CN1CCc2ccccc2C1Cc1ccccc1NC(=O)c1sc2ccccc2c1Cl (centres undefined)	54.6% (active)
COc1ccc(S(=O)(=O)N2CCSCC2)cc1	5.81%
Cc1nonc1NC(=O)c1oc2ccccc2c1C	-12.6%
Cc1ccc(C(=O)NC2CCCC(C)C2C)cc1S(=O)(=O)N1CCCCC1 (centres undefined)	19.9%
COc1cccc(NC(=O)NCc2ccc(F)cc2)c1	1.25%
CCCOc1ccc(C(=O)CCC(=O)OC(C)C(=O)Nc2ccc(NC(C)=O)cc2)cc1 (centres undefined)	-13.4%
CCCCN(C(=O)c1ccc(S(=O)(=O)N2CCOCC2)cc1)C1CCS(=O)(=O)C1 (centres undefined)	-3.57%
CCCNC(=O)CCc1c(C)nc2c(c(C)nn2-c2ccc(C)cc2)c1C	63.7% (active)
Cc1cccc(-n2ncc(Cl)c(Cl)c2=O)c1	65.8% (active)
Cc1cccc(C)c1OCC(O)CN1CCCCC1 (centres undefined)	-1.54%
O=C(NCc1ccccc1)C1=C[C@@H](c2ccc(C(F)(F)F)cc2)C[C@@H](OCc2ccc(CO)cc2)O1	63% (active)
CN1CCN(C(=O)c2ccccc2NC(=O)COc2ccccc2Cl)CC1	-5.23%
O=C(CSc1ccc(-c2ccc(-n3cccn3)cc2)nn1)Nc1ccc([N+](=O)[O-])cc1	-0.835%
COc1cccc(NC(=S)N(CCc2c(C)[nH]c3ccccc23)Cc2ccco2)c1	18.1%
Cc1ccc(Cc2nnc(SCC(=O)Nc3ccccc3C)[nH]c2=O)cc1	-3.22%
Cc1ccccc1NC(=O)NCC1CCN(Cc2cccc(Cl)c2)CC1	57.5% (active)
CCCc1nc2c(c(=O)c3ccccc3n2C)c(=O)n1C1CCCCCC1	22.4%
Cc1c(C)n(Cc2ccc(Cl)cc2)c2ccc(C(=O)NCCCN3CCOCC3)cc12	12.7%
CCOc1ccc(OCc2cccc(C(=O)N(CC)CC)c2)cc1	14.3%
Cc1cc(C(=O)NC2CCN(Cc3ccccc3)CC2)n[nH]1	14.6%
CCOc1ccc(C(=O)CCC(=O)NC2=NCCS2)cc1	10.9%
Cc1nc2ccccc2n1CC(=O)N/N=C/c1cccnc1	-15.1%

SMILES	inhibition
COc1ccccc1N(CC(=O)N/N=C(\C)c1ccccc1O)S(=O)(=O)c1ccc(C)cc1	65.9% (active)
c1ccc(CCc2nc(-c3ccncc3)no2)cc1	-6.81%
CCNS(=O)(=O)c1ccc(NC(=O)Nc2cccc(C(F)(F)F)c2)cc1	61.3% (active)
O=C(Cn1cnc([N+](=O)[O-])n1)NCCc1ccccc1	76.4% (active)
CCC(C)(C)n1nnnc1C(c1ccccc1OC)N1CCSCC1 (centres undefined)	-14.5%
O=C(C1=C[C@H](c2ccc(C(F)(F)F)cc2)C[C@H](OCc2ccc(CO)cc2)O1)N1CCN(Cc2ccccc2)CC1	40.5%
COC(=O)c1c(-c2ccsc2)oc2ccc(-c3cc(OC)c(OC)c(OC)c3)cc12	34%
CCOC(=O)c1cnc(-n2nc(C)cc2C)nc1Nc1cccc(C(C)=O)c1	-12.3%
COc1ccc(NS(=O)(=O)c2ccc(C)c(C(=O)NCC(c3cccs3)N3CCOCC3)c2)cc1 (centres undefined)	20.6%
Cc1ccc(C(=O)N2CCC(n3nccc3NC(=O)Nc3cccc(F)c3)CC2)cn1	-8.51%
COC(=O)c1cc(S(=O)(=O)N2CCN(c3cc(C)ccc3C)CC2)c[nH]1	0.9%
COc1cc2c(cc1OC)C(C(=O)NCc1ccco1)C1c3ccccc3CCN1C2=O (centres undefined)	7.27%
Cc1ccc(-c2cc(=O)[nH]c(NCc3ccccc3)n2)cc1	-16.4%
COC(=O)C1[C@H]2SC(C)(C)C(C(=O)OC)N2C(=O)N1Cc1nc2ccccc2s1 (some centres undefined)	-4.35%
CC1(C)Cc2c(C#N)c(SCc3nc4ccccc4[nH]3)nc(N3CCOCC3)c2CO1	23.1%
CCOc1ccccc1N1CCN(C(=O)COc2ccc3c(C)cc(=O)oc3c2)CC1	24%
CCn1c(=O)c([N+](=O)[O-])c(NCc2ccc3c(c2)OCO3)c2ccccc21	24.6%
COc1cccc(COC(=O)C2CCN(S(=O)(=O)c3cccs3)CC2)c1OC	0.844%
CCCNC(=O)CCc1c(C)nc2c(c(C)nn2-c2ccccc2)c1C	28%
COc1ccccc1NC(=O)C(C)OC(=O)c1ccc(-n2cnnn2)cc1 (centres undefined)	-5.21%
Cc1cccc(C(=O)NCCCN(C)CCCNC(=O)c2cccc(C)c2)c1	66.4% (active)
COc1ccccc1C(=O)Nc1ccc(Nc2ccccc2)cc1	-9%
CCOc1ccc2ccccc2c1/C=N/NC(=O)c1c(C)cc(C)[nH]c1=O	13.7%
O=C(COC(=O)c1ccccc1Br)Nc1nnc(-c2ccccc2)o1	1.76%
